Results: ChEMBL document CHEMBL4190394, “Discovery of Novel Pazopanib-Based HDAC and VEGFR Dual Inhibitors Targeting Cancer Epigenetics and Angiogenesis Simultaneously” (J Med Chem, 2018)
Active and inactive are the calls of the source. The calls are words filed in the database; no cut-off is given here.

What was measured:
[1] = target: T1, Vascular endothelial growth factor receptor 2 (Homo sapiens, UniProt P35968); assay: Inhibition of VEGFR-2 (unknown origin) at 0.2 uM after 40 mins by kinase-Glo assay relative to control
T1 sequence (P35968 whole entry): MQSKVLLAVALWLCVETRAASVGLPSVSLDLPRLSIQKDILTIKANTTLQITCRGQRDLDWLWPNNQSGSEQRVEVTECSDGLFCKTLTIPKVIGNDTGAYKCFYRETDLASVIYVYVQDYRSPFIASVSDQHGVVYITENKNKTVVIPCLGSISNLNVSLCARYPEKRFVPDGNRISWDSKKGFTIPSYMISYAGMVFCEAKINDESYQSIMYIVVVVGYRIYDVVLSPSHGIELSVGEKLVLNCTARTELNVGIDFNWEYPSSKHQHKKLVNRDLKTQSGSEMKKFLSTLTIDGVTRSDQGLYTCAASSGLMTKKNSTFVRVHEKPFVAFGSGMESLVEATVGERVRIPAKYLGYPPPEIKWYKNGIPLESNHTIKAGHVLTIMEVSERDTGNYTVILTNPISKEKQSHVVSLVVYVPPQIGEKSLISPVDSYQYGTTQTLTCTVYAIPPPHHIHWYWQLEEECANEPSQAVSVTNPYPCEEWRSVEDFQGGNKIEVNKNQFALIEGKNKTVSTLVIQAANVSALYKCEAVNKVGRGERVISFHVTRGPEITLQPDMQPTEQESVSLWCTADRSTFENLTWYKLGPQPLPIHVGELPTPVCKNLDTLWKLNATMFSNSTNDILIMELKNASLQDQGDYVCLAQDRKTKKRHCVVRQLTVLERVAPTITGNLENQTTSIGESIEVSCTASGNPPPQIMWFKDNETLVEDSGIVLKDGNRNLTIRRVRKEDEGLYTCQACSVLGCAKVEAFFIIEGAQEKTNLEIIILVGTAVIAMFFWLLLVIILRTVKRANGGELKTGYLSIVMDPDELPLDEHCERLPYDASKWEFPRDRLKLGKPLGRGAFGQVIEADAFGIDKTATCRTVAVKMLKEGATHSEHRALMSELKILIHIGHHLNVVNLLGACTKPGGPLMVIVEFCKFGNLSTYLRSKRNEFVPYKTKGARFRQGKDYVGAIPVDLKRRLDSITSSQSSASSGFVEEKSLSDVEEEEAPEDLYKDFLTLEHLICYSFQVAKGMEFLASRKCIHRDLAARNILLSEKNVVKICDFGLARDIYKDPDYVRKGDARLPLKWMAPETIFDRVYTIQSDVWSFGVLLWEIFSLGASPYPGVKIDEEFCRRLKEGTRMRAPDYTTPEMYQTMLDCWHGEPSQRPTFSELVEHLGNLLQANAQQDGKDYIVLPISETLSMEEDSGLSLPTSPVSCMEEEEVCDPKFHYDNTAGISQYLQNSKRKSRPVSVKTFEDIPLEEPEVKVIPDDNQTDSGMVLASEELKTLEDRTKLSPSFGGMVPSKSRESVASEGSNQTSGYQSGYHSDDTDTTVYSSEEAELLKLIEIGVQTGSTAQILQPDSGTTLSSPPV
Procedure, shortened: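 VEGFR-2 tested at a single 200 nM concentration in a Kinase-Glo assay. Compound, kinase, substrate and ATP incubated 40 min at room temperature, then Kinase-Glo reagent added for 15 min and luminescence read. Inhibition rate reported. Replicates n ≥ 2.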

[2] = target: Mast/stem cell growth factor receptor Kit (Homo sapiens, UniProt P10721); assay: Inhibition of C-kit (unknown origin) after 40 mins by kinase-Glo assay
Mast/stem cell growth factor receptor Kit, sequence (P10721 whole entry): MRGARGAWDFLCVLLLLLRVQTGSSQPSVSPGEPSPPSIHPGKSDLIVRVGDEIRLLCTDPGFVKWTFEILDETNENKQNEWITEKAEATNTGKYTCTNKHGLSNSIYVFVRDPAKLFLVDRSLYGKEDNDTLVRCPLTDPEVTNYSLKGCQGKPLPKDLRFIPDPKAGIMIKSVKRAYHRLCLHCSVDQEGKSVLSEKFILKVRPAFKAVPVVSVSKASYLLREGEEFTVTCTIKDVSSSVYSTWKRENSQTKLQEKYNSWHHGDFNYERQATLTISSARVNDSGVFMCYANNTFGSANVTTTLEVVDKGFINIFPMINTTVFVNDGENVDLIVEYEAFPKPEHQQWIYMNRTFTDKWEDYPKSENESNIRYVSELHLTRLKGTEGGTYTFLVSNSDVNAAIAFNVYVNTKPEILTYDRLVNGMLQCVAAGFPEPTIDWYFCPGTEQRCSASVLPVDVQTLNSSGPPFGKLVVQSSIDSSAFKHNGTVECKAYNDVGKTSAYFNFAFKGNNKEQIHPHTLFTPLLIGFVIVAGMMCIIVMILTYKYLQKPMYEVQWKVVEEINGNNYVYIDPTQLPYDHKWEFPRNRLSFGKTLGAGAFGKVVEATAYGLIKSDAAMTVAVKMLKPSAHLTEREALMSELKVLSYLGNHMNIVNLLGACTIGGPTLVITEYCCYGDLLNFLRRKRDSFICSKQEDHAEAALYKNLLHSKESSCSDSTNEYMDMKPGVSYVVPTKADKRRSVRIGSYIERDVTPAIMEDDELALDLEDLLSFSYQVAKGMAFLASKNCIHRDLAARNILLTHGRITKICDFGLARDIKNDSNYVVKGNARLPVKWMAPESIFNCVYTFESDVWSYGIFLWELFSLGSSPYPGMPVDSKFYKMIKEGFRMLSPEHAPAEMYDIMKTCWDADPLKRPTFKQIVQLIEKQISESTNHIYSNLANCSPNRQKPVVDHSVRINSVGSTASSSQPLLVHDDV
Procedure, shortened: (§1)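 Kinase-Glo luminescent assay run by a contract lab. Compound, kinase, substrate and ATP diluted in kinase buffer and incubated 40 min at room temperature. IC50 obtained by nonlinear regression of normalized dose–response.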

HUVEC [3] = assay: Cytotoxicity activity against HUVEC after 72 hrs by MTT assay; type: cell-based; settings: Homo sapiens
Procedure, shortened: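 HUVECs kept in RPMI1640 with 10% FBS at 37 °C, 5% CO2. Cells seeded the day before, grown 12 h, then exposed to a range of compound concentrations for 72 h. Then 0.5% MTT added for 4 h, formazan dissolved in DMSO, and absorbance read at 570 nm.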

Histone deacetylase 2 = Histone deacetylase 2 (Homo sapiens, UniProt Q92769)
Histone deacetylase 2, sequence (Q92769 whole entry): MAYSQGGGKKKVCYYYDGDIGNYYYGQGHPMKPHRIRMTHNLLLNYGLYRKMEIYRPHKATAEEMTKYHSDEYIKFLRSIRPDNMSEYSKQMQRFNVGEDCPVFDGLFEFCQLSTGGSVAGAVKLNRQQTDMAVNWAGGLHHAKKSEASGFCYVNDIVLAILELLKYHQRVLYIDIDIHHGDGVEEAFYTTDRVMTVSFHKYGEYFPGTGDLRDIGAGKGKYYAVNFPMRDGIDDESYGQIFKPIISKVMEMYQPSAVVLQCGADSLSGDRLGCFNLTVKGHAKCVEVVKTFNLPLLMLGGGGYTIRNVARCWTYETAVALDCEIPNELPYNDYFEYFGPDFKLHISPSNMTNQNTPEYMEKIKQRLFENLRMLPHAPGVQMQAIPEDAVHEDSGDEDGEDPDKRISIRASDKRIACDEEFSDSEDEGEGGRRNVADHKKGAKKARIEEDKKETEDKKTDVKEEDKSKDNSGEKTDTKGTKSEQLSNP

Mus musculus [4] = assay: Toxicity in nu BALB/c mouse xenografted with human HT-29 cells assessed as reduction in body weight at 50 mg/kg , po administered for 25 consecutive days measured every day during compound dosing; type: organism-based; settings: in vivo
[5] = target: T1, Vascular endothelial growth factor receptor 2; assay: Inhibition of VEGFR-2 (unknown origin) after 40 mins by kinase-Glo assay; procedure, shortened: as §1
[6] = Clearance in Sprague-Dawley rat at 2 mg/kg, iv by LC-MS/MS analysis; type: ADME, organism-based; settings: in vivo
Procedure, shortened: (§2)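 Sprague–Dawley rats (N = 6) dosed with the hydrochloride salt, 2 mg/kg IV or 10 mg/kg PO. Jugular vein blood drawn at set time points and kept on ice. Plasma separated by centrifugation, stored at -80 °C, and quantified by LC-MS/MS.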

Histone deacetylase 3 = Histone deacetylase 3 (Homo sapiens, UniProt O15379)
Histone deacetylase 3, sequence (O15379 whole entry): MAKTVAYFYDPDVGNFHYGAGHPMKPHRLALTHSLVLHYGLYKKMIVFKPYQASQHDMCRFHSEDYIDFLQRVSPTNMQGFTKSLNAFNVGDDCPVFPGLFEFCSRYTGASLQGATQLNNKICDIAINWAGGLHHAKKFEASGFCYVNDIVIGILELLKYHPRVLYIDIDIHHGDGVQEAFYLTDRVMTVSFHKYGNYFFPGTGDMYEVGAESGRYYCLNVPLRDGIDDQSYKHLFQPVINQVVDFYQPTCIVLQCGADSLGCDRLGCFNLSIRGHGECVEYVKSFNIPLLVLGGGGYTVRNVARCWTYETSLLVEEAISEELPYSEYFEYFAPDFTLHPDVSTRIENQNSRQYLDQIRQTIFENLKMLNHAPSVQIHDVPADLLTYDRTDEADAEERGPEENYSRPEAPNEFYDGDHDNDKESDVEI

Histone deacetylase = type: protein assay, Homo sapiens
HUVEC [7] = assay: Antiangiogenic activity in human HUVEC cells assessed as reduction in capillary-like tubular network formation at 0.1 uM after 6 hrs by phase-contrast microscopy; type: functional, cell-based
Procedure, shortened: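 HUVECs trypsinized and seeded at 40000/well on Matrigel polymerized 0.5 h at 37 °C. Cells held 6 h at 37 °C in M199 with 5% FBS, with compound or DMSO. Tube formation viewed and photographed by phase-contrast microscopy at 200 magnification. Three independent experiments.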

[8] = target: Histone deacetylase 1/2/3 (Homo sapiens) (UniProt Q13547+O15379+Q92769); settings: HeLa, at 1 µM
HT-29 [9] = assay: Antitumor activity against human HT-29 cells xenografted in BALB/c nu mouse assessed as tumor growth level at 50 mg/kg, po administered for 25 consecutive days measured every 3 days during compound dosing relative to control; type: functional
Procedure, shortened: (§3)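 HT-29 cells (1×10^7) implanted s.c. in right flank of male BALB/c-nu mice aged 5–6 weeks. At about 100 mm³ (day 10), mice randomized 6 per group and dosed orally for 25 consecutive days. Controls received PBS with 5% DMSO. T/C is mean RTV (Vt/V0) treated over control. TGI taken from final tumor weights. Student's two-tailed t test.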

HT-1080 = assay: Antiproliferative activity against human HT1080 cells after 72 hrs by MTT assay; type: functional, cell-based; settings: HT-1080, 72 h
PC-3 = assay: Antiproliferative activity against human PC3 cells after 72 hrs by MTT assay; type: functional, cell-based; settings: PC-3, 72 h
MOLT-4 = assay: Antiproliferative activity against human MOLT4 cells after 72 hrs by MTT assay; type: functional, cell-based; settings: MOLT-4, 72 h
HeLa = assay: Antiproliferative activity against human HeLa cells after 72 hrs by MTT assay; type: functional, cell-based
HEL = assay: Antiproliferative activity against human HEL cells after 72 hrs by MTT assay; type: functional, cell-based
[10] = AUC (0 to t) in Sprague-Dawley rat at 2 mg/kg, iv by LC-MS/MS analysis; type: ADME, organism-based; settings: in vivo; procedure, shortened: as §2
[11] = Apparent volume of distribution in Sprague-Dawley rat at 2 mg/kg, iv by LC-MS/MS analysis; type: ADME, organism-based; settings: in vivo, read-out: Vz; procedure, shortened: as §2
[12] = target: Fibroblast growth factor receptor 1 (Homo sapiens, UniProt P11362); assay: Inhibition of FGFR1 (unknown origin) after 40 mins by kinase-Glo assay
Fibroblast growth factor receptor 1, sequence (P11362 whole entry): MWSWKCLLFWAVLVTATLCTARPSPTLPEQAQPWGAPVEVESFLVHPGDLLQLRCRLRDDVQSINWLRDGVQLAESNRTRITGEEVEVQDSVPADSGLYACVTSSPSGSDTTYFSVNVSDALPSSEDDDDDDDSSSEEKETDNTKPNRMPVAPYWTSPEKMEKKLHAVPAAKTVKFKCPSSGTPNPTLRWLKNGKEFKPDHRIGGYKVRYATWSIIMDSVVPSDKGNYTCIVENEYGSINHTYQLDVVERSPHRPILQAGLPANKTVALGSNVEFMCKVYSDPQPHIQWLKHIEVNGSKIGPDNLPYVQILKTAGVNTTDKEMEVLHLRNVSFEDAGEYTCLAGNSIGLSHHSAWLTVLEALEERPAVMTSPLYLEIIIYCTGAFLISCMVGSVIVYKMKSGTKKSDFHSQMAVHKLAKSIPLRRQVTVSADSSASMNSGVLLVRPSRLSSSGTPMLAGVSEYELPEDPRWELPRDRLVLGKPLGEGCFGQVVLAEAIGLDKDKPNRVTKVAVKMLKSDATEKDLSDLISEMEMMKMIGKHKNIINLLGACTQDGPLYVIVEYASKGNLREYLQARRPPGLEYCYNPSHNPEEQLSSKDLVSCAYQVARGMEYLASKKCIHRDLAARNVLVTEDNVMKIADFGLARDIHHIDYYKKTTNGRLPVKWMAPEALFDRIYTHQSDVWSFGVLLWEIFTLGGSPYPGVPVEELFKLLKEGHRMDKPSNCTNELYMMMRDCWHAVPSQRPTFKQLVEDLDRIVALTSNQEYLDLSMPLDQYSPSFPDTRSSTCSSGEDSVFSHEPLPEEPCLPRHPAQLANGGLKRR

[13] = Cmax in Sprague-Dawley rat at 2 mg/kg, iv by LC-MS/MS analysis; type: ADME, organism-based; parameters: dose 2 mg/kg, route intravenous; settings: in vivo; procedure, shortened: as §2
Mus musculus [14] = assay: Hepatotoxicity in nu BALB/c mouse xenografted with human HT-29 cells at 50 mg/kg , po administered for 25 consecutive days by macroscopic analysis; type: toxicity, organism-based; settings: in vivo
Procedure, shortened: (§4)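 HT-29 xenografted male BALB/c-nu mice dosed orally for 25 days, with PBS (5% DMSO) controls. After treatment mice were sacrificed and dissected, and internal organ injury was examined macroscopically.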

[15] = Half life in Sprague-Dawley rat at 10 mg/kg, po by LC-MS/MS analysis; type: ADME, organism-based; settings: in vivo; procedure, shortened: as §2
Mus musculus [16] = assay: Toxicity in nu BALB/c mouse spleen xenografted with human HT-29 cells at 50 mg/kg , po administered for 25 consecutive days by macroscopic analysis; type: organism-based; settings: in vivo; procedure, shortened: as §4
[17] = AUC (0 to t) in Sprague-Dawley rat at 10 mg/kg, po by LC-MS/MS analysis; type: ADME, organism-based; settings: in vivo
[18] = MRT (0 to t) in Sprague-Dawley rat at 10 mg/kg, po by LC-MS/MS analysis; type: ADME, organism-based; settings: in vivo; procedure, shortened: as §2
MDA-MB-231 = assay: Antiproliferative activity against human MDA-MB-231 cells after 72 hrs by MTT assay; type: functional, cell-based; settings: MDA-MB-231, 72 h
K562 = assay: Antiproliferative activity against human K562 cells after 72 hrs by MTT assay; type: functional, cell-based; settings: K562, 72 h
HT-29 [19] = assay: Antitumor activity against human HT-29 cells xenografted in BALB/c nu mouse assessed as tumor growth inhibition at 50 mg/kg, po administered for 25 consecutive days measured every 3 days during compound dosing relative to control; type: functional; settings: HT-29, po, read-out: TGI; procedure, shortened: as §3
Thoracic aorta = assay: Antiangiogenic activity in Sprague-Dawley rat thoracic aorta ring assessed as reduction in micro-vessel growth at 5 uM treated every day for 6 days by matrigel-based inverted microscopic analysis relative to control; type: functional, tissue-based
Procedure, shortened: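 Aortas taken from 4–6-week-old Sprague–Dawley rats, cut into 1-mm rings and embedded in Matrigel. Rings held 30 min at 37 °C, 5% CO2, then treated daily for 6 days with compound or 0.5% DMSO vehicle. Microvessel outgrowth photographed on day 7 at ×200. Three independent experiments.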

[20] = Half life in Sprague-Dawley rat at 2 mg/kg, iv by LC-MS/MS analysis; type: ADME, organism-based; settings: in vivo; procedure, shortened: as §2
[21] = Cmax in Sprague-Dawley rat at 10 mg/kg, po by LC-MS/MS analysis; type: ADME, organism-based; parameters: dose 10 mg/kg, route oral; settings: in vivo; procedure, shortened: as §2

Cc1c2ccc(N(C)c3ccnc(Nc4ccc(C(=O)Nc5ccccc5N)cc4)n3)cc2nn1C
inhibition [1]: 100%
IC50 [2]: 0.125 µM
IC50 (HUVEC [3]): 16 µM
IC50 (Histone deacetylase 2): 0.91 µM
Activity (Mus musculus [4]): Non-Toxic
IC50 [5]: 0.037 µM
clearance [6]: 14.6 mL/min/kg
IC50 (Histone deacetylase 3): 0.43 µM
IC50 (Histone deacetylase): 4.6 µM
Activity (HUVEC [7]): Active
inhibition [8]: Active
T/C (HT-29 [9]): 65%
IC50 (HT-1080): > 5 µM
IC50 (PC-3): 2.38 µM
IC50 (MOLT-4): 0.94 µM
IC50 (HeLa): 1.71 µM
IC50 (HEL): 1.52 µM
AUC(0-t) [10]: 2380 ng·h/mL
Vd [11]: 2.06 L/kg
IC50 [12]: 0.192 µM
Cmax [13]: 2780 ng/mL
Activity (Mus musculus [14]): Non-Toxic
half-life [15]: 2.1 h
Activity (Mus musculus [16]): Non-Toxic
AUC(0-t) [17]: 8570 ng·h/mL
MRT last [18]: 2.54 h
IC50 (MDA-MB-231): 3.74 µM
IC50 (K562): 1.82 µM
inhibition in vivo at 50 mg/kg (HT-29 [19]): 40%
Activity (Thoracic aorta): Active
half-life [20]: 1.64 h
Cmax [21]: 3240 ng/mL
